ChEMBL document CHEMBL4665761, “Optimizing the Benefit/Risk of Acetyl-CoA Carboxylase Inhibitors through Liver Targeting” (J Med Chem, 2020)
Values after ≈ are worked out from the molar mass of the structure shown.

How the values were obtained:
[1] = Drug uptake in human hepatocytes assessed as ratio of active uptake intrinsic clearance to passive diffusion clearance at 1 uM up to 15 mins by LC-MS/MS analysis; format: ADME, cell-based, Hepatocyte; details: 0.25 h
OATP1B1 = biological target: T1, OATP1B1 (Homo sapiens, UniProt Q9Y6L6); experiment: Substrate activity at human OATP1B1 stably expressed in HEK293 cells assessed as ratio of total to passive cellular uptake at 1 to 3 uM incubated for 0.5 to 4 mins by LC/MS-MS analysis; format: ADME, cell-based; details: HEK293 cells stably expressing human OATP1B1, dose 1-3 µM, time 0.5-4 min
T1 sequence (Q9Y6L6 whole entry): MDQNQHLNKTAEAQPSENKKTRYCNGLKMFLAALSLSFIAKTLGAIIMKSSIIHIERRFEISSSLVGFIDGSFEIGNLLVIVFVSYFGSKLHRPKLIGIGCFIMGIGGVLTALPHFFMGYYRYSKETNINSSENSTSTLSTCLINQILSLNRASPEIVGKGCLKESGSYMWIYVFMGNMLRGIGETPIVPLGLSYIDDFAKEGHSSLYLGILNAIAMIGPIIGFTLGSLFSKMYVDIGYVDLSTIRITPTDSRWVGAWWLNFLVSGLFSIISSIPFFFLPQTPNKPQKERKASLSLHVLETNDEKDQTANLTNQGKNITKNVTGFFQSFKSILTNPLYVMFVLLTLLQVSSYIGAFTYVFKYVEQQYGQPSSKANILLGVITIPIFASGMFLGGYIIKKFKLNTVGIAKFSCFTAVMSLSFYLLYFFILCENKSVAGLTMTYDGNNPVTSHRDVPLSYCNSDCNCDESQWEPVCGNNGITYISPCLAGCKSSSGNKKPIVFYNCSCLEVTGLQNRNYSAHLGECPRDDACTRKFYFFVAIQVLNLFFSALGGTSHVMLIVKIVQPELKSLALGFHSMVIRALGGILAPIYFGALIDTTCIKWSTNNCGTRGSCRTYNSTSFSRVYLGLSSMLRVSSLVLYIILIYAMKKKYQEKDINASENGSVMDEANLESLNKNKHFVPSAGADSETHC
Procedure, shortened: (§1)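 Stably transfected HEK293 cells and wild-type parental cells, cultured to confluency in DMEM with 10% heat-inactivated FBS and 5 µg/mL blasticidin. Uptake at 1–3 µM in HBSS/20 mM HEPES pH 7.4, 37 °C, 0.5–4.0 min. Cells washed in ice-cold buffer, lysed in MeOH, quantified by LC-MS/MS and normalized to protein. Ratio is transfected/parental uptake; >2 denotes substrate.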

Cytochrome P450 2D6 = Cytochrome P450 2D6 (Homo sapiens, UniProt P10635); experiment: inhibition of CYP2D6 in human liver microsomes; format: ADME
Cytochrome P450 2C19 = Cytochrome P450 2C19 (Homo sapiens, UniProt P33261); experiment: inhibition of CYP2C19 in human liver microsomes; format: ADME
OATP1B3 = biological target: T2, OATP1B3 (Homo sapiens, UniProt Q9NPD5); experiment: Substrate activity at human OATP1B3 stably expressed in HEK293 cells assessed as ratio of total to passive cellular uptake at 1 to 3 uM incubated for 0.5 to 4 mins by LC/MS-MS analysis; format: ADME, cell-based; details: HEK293 cells stably expressing human OATP1B3, dose 1-3 µM, time 0.5-4 min; procedure, shortened: as §1
T2 sequence (Q9NPD5 whole entry): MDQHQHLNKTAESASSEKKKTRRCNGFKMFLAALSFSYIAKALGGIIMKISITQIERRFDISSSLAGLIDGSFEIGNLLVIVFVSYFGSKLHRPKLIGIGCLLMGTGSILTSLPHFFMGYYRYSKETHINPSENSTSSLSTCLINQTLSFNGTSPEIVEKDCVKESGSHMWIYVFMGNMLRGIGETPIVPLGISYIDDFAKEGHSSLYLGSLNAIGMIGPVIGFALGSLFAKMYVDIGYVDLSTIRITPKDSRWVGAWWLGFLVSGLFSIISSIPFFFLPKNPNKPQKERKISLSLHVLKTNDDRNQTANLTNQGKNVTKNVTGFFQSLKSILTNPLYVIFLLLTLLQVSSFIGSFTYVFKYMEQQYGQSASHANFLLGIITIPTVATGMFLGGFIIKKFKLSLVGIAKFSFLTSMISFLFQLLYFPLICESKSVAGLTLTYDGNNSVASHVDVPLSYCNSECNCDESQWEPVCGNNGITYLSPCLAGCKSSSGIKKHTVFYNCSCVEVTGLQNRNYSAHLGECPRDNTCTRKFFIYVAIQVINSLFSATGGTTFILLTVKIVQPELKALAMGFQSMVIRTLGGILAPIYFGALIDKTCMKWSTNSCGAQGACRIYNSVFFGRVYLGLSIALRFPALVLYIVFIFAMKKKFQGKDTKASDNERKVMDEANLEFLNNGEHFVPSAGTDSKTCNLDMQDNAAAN

Cytochrome P450 2C8 = Cytochrome P450 2C8 (Homo sapiens, UniProt P10632); experiment: inhibition of CYP2C8 in human liver microsomes; format: ADME
Bile salt export pump = Bile salt export pump (Homo sapiens, UniProt O95342); experiment: Inhibition of human BSEP expressed in baculovirus infected Hi5 insect cells in presence of taurocholic acid by LC-MS/MS analysis
[2] = Genotoxicity in Salmonella typhimurium TA100 by Ames test; format: toxicity; details: salmonella enterica subsp. enterica serovar typhimurium
Procedure, shortened: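 Ames test in Salmonella strains TA98, TA100, TA1535 and TA1537, run with and without aroclor-induced rat liver S9 plus NADPH.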

[3] = Ratio of drug uptake in Wistar-Hannover rat unbound liver to plasma concentration at 10 mg/kg, po after 6 hrs by LC/MS-MS analysis; format: ADME, organism-based; details: other tissue
Procedure, shortened: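 Male Wistar-Hannover rats (n = 2 or 3) dosed orally as a suspension in 0.5% methyl cellulose with 0.1% Tween 80. Total plasma and liver concentrations taken 6 h post-dose. Converted to unbound values using fraction unbound in plasma and liver from equilibrium dialysis. Kpu,u = ratio of mean free liver to free plasma concentration.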

[4] = biological target: UDP-glucuronosyltransferase 1A9 (Homo sapiens, UniProt O60656); experiment: Inhibition of UGT1A9 in human liver microsomes incubated for 30 mins in presence of UDPGA by LC-MS/MS analysis; format: ADME
[5] = biological target: UDP-glucuronosyltransferase 2B15 (Homo sapiens, UniProt P54855); experiment: Inhibition of UGT2B15 in human liver microsomes in presence of UDPGA by LC-MS/MS analysis; format: ADME
[6] = Unbound plasma concentration in Sprague-Dawley rat at 300 mg/kg, po; format: ADME, organism-based; details: in vivo
Procedure, shortened: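 Sprague-Dawley rats given a single oral dose in 0.5% methyl cellulose vehicle. Unbound plasma concentration measured at 300 mg/kg.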

[7] = Thermodynamic solubility of the compound at pH 6.5 after 24 hrs; format: physicochemical; details: buffer, read-out: Therm_solubility
[8] = Drug uptake in Wistar-Hannover rat assessed as plasma concentration at 30 mg/kg, po after 6 hrs by LC/MS-MS analysis; format: ADME, organism-based
Procedure, shortened: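 Male Wistar-Hannover rats, n = 2 or 3, given an oral suspension in 0.5% methyl cellulose with 0.1% Tween 80; one compound was dosed as the HCl salt. Total plasma and liver concentrations were measured 6 h post-dose. Kp = liver/plasma total concentration. Kpu,u uses fu values from equilibrium dialysis.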

Cytochrome P450 2C8, sequence (P10632 whole entry): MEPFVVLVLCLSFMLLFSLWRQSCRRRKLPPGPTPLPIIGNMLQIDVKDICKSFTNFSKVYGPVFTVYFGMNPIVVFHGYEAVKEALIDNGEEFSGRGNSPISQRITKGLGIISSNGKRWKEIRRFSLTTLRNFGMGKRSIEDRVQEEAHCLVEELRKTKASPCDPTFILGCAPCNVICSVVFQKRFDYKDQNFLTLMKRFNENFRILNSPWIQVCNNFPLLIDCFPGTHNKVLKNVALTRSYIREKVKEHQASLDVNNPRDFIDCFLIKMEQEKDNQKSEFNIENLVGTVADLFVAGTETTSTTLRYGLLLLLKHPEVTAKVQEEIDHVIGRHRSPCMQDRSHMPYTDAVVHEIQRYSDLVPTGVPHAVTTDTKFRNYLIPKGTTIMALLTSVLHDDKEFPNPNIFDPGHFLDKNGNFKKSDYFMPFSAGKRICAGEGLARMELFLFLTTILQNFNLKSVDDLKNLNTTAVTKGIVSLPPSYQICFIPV
Cytochrome P450 2C19, sequence (P33261 whole entry): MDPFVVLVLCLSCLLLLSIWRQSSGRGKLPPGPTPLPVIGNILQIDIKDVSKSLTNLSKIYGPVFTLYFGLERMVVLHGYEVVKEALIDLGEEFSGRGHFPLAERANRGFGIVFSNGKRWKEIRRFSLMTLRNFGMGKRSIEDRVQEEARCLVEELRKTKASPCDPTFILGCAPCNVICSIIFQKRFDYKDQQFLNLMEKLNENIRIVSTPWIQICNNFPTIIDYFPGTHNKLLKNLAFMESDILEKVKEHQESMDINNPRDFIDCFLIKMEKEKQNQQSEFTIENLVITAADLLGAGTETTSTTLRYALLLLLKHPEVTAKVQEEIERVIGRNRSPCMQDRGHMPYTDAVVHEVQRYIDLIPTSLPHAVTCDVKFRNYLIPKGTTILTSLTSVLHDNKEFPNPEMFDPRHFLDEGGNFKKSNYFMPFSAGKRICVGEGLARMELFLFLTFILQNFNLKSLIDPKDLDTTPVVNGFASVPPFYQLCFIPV
Cytochrome P450 2D6, sequence (P10635 whole entry): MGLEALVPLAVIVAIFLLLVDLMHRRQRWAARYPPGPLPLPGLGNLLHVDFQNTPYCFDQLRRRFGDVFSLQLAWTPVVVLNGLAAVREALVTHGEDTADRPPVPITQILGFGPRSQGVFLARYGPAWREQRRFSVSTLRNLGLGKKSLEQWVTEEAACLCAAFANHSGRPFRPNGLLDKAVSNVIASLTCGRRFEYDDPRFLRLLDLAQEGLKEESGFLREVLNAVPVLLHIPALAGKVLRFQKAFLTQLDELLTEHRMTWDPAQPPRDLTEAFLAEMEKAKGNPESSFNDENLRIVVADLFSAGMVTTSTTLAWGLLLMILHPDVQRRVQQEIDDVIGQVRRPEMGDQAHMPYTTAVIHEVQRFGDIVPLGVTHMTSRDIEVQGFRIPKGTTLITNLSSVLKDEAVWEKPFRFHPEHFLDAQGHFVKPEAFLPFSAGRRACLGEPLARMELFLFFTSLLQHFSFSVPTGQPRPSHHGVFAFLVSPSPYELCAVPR
UDP-glucuronosyltransferase 1A9, sequence (O60656 whole entry): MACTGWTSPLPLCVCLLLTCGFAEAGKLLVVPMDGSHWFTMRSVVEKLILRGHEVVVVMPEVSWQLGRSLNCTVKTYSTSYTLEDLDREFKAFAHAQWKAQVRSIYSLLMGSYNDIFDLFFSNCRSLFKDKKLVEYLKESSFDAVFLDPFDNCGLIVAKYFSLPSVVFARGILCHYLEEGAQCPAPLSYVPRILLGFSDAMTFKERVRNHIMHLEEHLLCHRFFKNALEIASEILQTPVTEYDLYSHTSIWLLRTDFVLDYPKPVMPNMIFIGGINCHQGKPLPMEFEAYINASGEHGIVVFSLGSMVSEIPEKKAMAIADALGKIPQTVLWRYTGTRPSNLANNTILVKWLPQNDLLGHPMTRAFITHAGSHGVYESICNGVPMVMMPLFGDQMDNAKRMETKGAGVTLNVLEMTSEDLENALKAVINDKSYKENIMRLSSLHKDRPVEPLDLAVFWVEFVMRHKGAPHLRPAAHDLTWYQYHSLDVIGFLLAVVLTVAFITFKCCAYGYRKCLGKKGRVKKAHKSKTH
Bile salt export pump, sequence (O95342 whole entry): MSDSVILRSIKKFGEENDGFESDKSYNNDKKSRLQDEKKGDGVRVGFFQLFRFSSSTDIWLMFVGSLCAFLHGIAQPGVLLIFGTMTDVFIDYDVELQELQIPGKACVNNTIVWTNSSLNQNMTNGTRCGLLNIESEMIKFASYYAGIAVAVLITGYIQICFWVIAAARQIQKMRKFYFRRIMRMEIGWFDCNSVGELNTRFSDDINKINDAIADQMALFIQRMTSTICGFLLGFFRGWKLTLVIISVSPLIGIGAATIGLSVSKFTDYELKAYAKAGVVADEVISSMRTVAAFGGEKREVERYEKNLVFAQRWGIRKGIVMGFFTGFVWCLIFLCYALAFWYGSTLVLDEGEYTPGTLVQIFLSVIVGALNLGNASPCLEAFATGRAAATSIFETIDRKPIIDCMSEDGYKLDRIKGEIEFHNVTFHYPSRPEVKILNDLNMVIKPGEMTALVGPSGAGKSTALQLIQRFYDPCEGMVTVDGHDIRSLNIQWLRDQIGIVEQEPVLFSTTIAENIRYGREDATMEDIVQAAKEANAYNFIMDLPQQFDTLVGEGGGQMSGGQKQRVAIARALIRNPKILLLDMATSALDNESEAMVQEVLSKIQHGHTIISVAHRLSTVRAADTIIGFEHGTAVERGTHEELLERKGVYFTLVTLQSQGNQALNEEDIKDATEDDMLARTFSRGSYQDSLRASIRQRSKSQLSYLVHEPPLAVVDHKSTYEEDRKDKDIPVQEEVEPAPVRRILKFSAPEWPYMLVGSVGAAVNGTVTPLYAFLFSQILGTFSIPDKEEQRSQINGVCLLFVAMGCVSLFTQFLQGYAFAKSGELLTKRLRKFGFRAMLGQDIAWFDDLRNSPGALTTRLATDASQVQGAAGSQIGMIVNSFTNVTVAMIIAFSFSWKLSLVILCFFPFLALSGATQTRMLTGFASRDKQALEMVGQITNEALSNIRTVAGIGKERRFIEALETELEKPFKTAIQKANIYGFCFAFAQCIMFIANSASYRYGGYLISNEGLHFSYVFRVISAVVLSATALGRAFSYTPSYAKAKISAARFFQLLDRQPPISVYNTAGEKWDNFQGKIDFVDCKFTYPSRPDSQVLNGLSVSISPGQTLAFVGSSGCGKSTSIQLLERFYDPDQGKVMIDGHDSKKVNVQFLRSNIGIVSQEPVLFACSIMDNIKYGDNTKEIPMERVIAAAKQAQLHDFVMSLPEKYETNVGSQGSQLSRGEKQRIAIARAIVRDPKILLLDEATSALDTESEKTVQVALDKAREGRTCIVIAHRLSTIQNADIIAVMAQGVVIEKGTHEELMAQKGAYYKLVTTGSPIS
UDP-glucuronosyltransferase 2B15, sequence (P54855 whole entry): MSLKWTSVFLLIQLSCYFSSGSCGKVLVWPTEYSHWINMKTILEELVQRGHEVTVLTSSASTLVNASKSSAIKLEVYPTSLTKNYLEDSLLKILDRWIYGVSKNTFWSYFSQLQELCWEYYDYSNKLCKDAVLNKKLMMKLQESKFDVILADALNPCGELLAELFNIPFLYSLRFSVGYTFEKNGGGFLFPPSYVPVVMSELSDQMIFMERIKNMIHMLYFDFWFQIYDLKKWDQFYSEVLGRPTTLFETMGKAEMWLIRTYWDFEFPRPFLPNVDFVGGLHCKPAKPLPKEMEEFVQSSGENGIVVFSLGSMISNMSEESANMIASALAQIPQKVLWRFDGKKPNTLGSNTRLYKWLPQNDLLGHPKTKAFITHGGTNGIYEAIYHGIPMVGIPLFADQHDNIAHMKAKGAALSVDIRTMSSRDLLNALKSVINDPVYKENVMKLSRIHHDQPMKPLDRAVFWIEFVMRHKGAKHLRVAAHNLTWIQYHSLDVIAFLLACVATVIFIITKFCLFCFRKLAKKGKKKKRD

Row | Ratio [1] | uptake ratio at up to 3 µM (OATP1B1) | IC50 (Cytochrome P450 2D6) [µM] | IC50 (Cytochrome P450 2C19) [µM] | uptake ratio at up to 3 µM (OATP1B3) | IC50 (Cytochrome P450 2C8) [µM] | Ratio [3] | IC50 [4] [µM] | IC50 [5] [µM] | Cp(f) [6] [nM] | solubility thermodynamic at 24 h [7] [µM] | concentration at 6 h [8] [ng/mL] | Structure (SMILES) | IC50 (Bile salt export pump) [µM] | Activity [2]
1 | 8.7 | 3.5 | > 50 | > 50 | 2.5 | > 50 | 132 | > 20 | > 20 | 119.4 | 36 (≈ 18.1 µg/mL) |  | COc1cc(C(=O)N2CCC3(CC2)CC(=O)c2c(cnn2C(C)C)C3)cc(-c2ccc(C(=O)O)cc2)n1 [CLESACOSTAT] | 94 | Non-Toxic
2 |  |  |  |  |  |  |  |  |  |  |  | 41.7 | COc1cc(C(=O)N2CCC3(CC2)CC(=O)c2nn(C(C)(C)C)cc2O3)cc(-c2ccc(C(=O)O)cc2)n1 |  | 
